Data taken from ChEMBL document CHEMBL1125380, “Synthesis, cardiac electrophysiology, and beta-blocking activity of novel arylpiperazines with potential as class II/III antiarrhythmic agents” (J Med Chem, 1992).
The source made the active and inactive calls. The calls are words filed in the database; no cut-off is given here.

Columns and labels:
Canis familiaris [1] = organism: Canis familiaris; test: Concentration necessary to prolong APD at 95% repolarization by 20% from control.; assay type: functional, Canis lupus familiaris
How it was run: (§1)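 Concentration giving a 20% prolongation of action potential duration at 95% repolarization versus control, with Vmax monitored as a class I index. Values are the log mean of n experiments with range; concentrations went up to 30 µM.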

[2] = biological target: Beta-2 adrenergic receptor (Canis lupus familiaris, UniProt P54833); assay type: cell membranes
Sequence of Beta-2 adrenergic receptor (P54833 whole entry): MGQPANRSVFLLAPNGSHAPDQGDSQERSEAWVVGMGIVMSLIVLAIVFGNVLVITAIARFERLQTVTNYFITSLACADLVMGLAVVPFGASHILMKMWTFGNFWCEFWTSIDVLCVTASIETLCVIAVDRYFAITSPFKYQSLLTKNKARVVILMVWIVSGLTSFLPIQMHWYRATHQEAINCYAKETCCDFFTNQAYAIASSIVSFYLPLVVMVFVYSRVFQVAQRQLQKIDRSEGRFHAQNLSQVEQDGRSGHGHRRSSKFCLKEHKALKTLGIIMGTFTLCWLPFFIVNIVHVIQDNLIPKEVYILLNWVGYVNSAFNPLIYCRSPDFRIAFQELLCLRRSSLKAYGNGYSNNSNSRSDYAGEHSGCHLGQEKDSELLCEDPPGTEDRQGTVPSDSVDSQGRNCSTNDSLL

Canis familiaris [3] = test: number of effected animals / number of tested animals at 3 mg/kg in a halothane / epinephrine model; assay type: functional, Canis lupus familiaris
How it was run: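 Halothane-anesthetized dogs received compound as a 10-min iv infusion at 3 mg/kg. Thirty minutes later, epinephrine was infused at 1.5 µg/kg per min for 15 min. Protection meant no SVT/VF during the whole epinephrine infusion; reported as protected/tested.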

Canis familiaris [4] = organism: Canis familiaris; test: Compound was evaluated for Total peripheral resistance in dog; assay type: functional, Canis lupus familiaris
How it was run: (§2)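 Pentobarbital-anesthetized mongrel dogs (n = 4) received a 10 mg/kg iv dose over 5 min. Haemodynamic parameters were recorded 15 min after dosing, as change from pre-dose.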

Canis familiaris [5] = organism: Canis familiaris; test: Number of active animals / number of tested animals in programmed electrical stimulation model (PES); assay type: functional, Canis lupus familiaris
How it was run: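 Conscious dogs studied by programmed electrical stimulation 3-8 days after occlusion/reperfusion infarction. Two control SVT/VF inductions were made first, with VF ended by DC countershock and SVT by burst pacing. Reinduction was tried after iv compound; an animal counted as protected if SVT/VF could not be induced.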

Canis familiaris [6] = organism: Canis familiaris; test: Compound was evaluated for change in Heart rate in dog; assay type: functional, Canis lupus familiaris; how it was run: as §2
Canis familiaris [7] = organism: Canis familiaris; test: Peak range of change in left ventricular pressure in dog; assay type: functional, Canis lupus familiaris, Heart left ventricle; how it was run: as §2
Canis familiaris [8] = organism: Canis familiaris; test: Compound was evaluated for Cardiac output in dog; assay type: functional, Canis lupus familiaris; how it was run: as §2
Canis familiaris [9] = organism: Canis familiaris; test: Compound was evaluated for Mean arterial pressure in dog; assay type: functional, Canis lupus familiaris, Artery; how it was run: as §2
Canis familiaris [10] = organism: Canis familiaris; test: Concentration necessary to prolong APD at 95% repolarization by 20% from control; Not Reached at 30 uM; assay type: functional; conditions: Canis lupus familiaris; how it was run: as §1

Row | Structure (SMILES) | C20 APD95 (Canis familiaris [1]) | IC50 [2] | also measured
1 | CS(=O)(=O)Nc1ccc(C(=O)NCC2CN(c3cccc(Cl)c3)CCN2)cc1 (configuration not stated) | 0.8 µM | 3.8 µM | 
2 | CS(=O)(=O)Nc1ccc(CNCC2CN(c3ccccc3)CCN2)cc1 (configuration not stated) | 0.4 µM | 4.6 µM | 
3 | CS(=O)(=O)Nc1ccc(C(=O)NCC2CN(c3ccccc3)CCN2)cc1 (configuration not stated) | 0.8 µM | 3.4 µM | No. effective (Canis familiaris [3]): 5; TPR (Canis familiaris [4]): 22; No. active (Canis familiaris [5]): 6; HR (Canis familiaris [6]): 38; LV (Canis familiaris [7]): 3; Cardiac output (Canis familiaris [8]): -14; MAP (Canis familiaris [9]): 5
4 | CS(=O)(=O)Nc1ccc(NCC2CN(c3ccccc3)CCN2)cc1 (configuration not stated) | 2 µM | 1 µM | 
5 | Clc1ccc(N2CCNCC2)cc1 |  | 70 µM | 
6 | COc1cccc(N2CCNCC2)c1 |  | 29 µM | 
7 | Clc1ccccc1N1CCNCC1 |  | 16 µM | 
8 | CC(=O)c1ccc(N2CCNCC2)cc1 |  | > 100 µM | 
9 | O=C(NCC1CN(c2ccccc2)CCN1)c1ccc(-n2ccnc2)cc1 (configuration not stated) | 0.9 µM | 4.3 µM | 
10 | COc1ccccc1N1CCNC(CNC(=O)c2ccc(NS(C)(=O)=O)cc2)C1 (configuration not stated) | 18 µM | 0.63 µM | 
11 | COc1ccc(N2CCNCC2)cc1 |  | > 100 µM | 
12 | CS(=O)(=O)Nc1ccc(C(=O)NCC2CNCCN2c2ccccc2)cc1 (configuration not stated) | 3.2 µM | 31 µM | 
13 | CS(=O)(=O)Nc1ccc(OCC2CN(c3ccccc3)CCN2)cc1 (configuration not stated) | 1 µM | 4.5 µM | 
14 | CS(=O)(=O)Nc1ccc(NCC2CNCCN2c2ccccc2)cc1 (configuration not stated) | 9.2 µM | 42 µM | 
15 | Cc1cccc(N2CCNCC2)c1 |  | 40 µM | 
16 | CC(C)NCC(O)c1ccc(NS(C)(=O)=O)cc1 (configuration not stated) [SOTALOL] | 18 µM |  | No. effective (Canis familiaris [3]): 6; TPR (Canis familiaris [4]): 41; No. active (Canis familiaris [5]): 7; HR (Canis familiaris [6]): -39; LV (Canis familiaris [7]): -33; Cardiac output (Canis familiaris [8]): -44; MAP (Canis familiaris [9]): -26
17 | COc1ccccc1N1CCNCC1 |  | 34 µM | 
18 | Cc1ccccc1N1CCNCC1 |  | 29 µM | 
19 | Clc1cccc(N2CCNCC2)c1 [CHLOROPHENYLPIPERAZINE] |  | 18 µM | 
20 | c1ccc(N2CCNCC2)cc1 [PHENYLPIPERAZINE] |  | > 100 µM | 
21 | COc1cccc(N2CCNC(CNC(=O)c3ccc(NS(C)(=O)=O)cc3)C2)c1 (configuration not stated) | 2.5 µM | 3.5 µM | 
22 | CN(c1ccc(C(=O)NCC2CN(c3ccccc3)CCN2)cc1)S(C)(=O)=O (configuration not stated) |  | 4.3 µM | C20 APD95 (Canis familiaris [10]): inactive
23 | O=C(NCC1CN(c2ccccc2)CCN1)c1ccccc1 (configuration not stated) |  | 6.2 µM | C20 APD95 (Canis familiaris [10]): inactive
24 | CS(=O)(=O)Nc1ccc(NC(=O)C2CN(c3ccccc3)CCN2)cc1 (configuration not stated) | 21 µM | > 100 µM | 
25 | Cc1ccc(N2CCNCC2)cc1 |  | > 100 µM | 
